Measured values collected from several papers.
Compare with care: the assays were run in different laboratories.
Target: Casein kinase II subunit alpha' (CSNK2A2, Homo sapiens, UniProt P19784)

With Cc1ccc(Nc2nccc(N(C)c3ccc4c(C)n(C)nc4c3)n2)cc1S(N)(=O)=O the inhibition was -14% (enzyme activity; inhibitor; 10 µM).
CCCOc1ccc(OC)c(F)c1C(=O)c1ccc(C(=O)N[C@@H]2CNC[C@H]2NC(=O)c2ccc3[nH]ncc3c2)cc1 gave a remaining activity of 93% (enzyme activity; inhibitor; 10 µM).
CNC(=O)c1cc(Oc2ccc(NC(=O)Nc3ccc(Cl)c(C(F)(F)F)c3)cc2)ccn1 gave an inhibition of -33% (enzyme activity; inhibitor; 0.3 µM).
With CC(C)CC(=O)N1CCc2nc(-c3ccc(Br)cc3)nc(N(C)Cc3ccccc3)c2C1 the remaining binding was 88% (cell-free assay; competition with immobilised ligand; 0.1 µM).
For Cc1ccc(NC(=O)c2ccc(C)c(C(F)(F)F)c2)cc1C#Cc1nn(C2CCC(O)CC2)c2ncnc(N)c12 (stereo not drawn), the remaining signal was 92% (cell-free assay; inhibitor; 10 µM).
The remaining binding of COc1ccc2c(O[C@@H]3C[C@H]4C(=O)N[C@]5(C(=O)O)CC5/C=C\CCCCC[C@H](NC(=O)OC5CCCC5)C(=O)N4C3)cc(-c3csc(NC(=O)C(C)C)n3)nc2c1C (stereo partly drawn) is reported as 100% (cell-free assay; competition with immobilised ligand; 1 µM).
COc1cc(Cl)c(C(=O)N[C@@H](CN[C@H]2CC[C@@H](N)CC2)Cc2ccc(C#N)cc2)cc1-c1ccc(CN[C@H](C)c2ccc(C)cc2)o1 gave a remaining activity of 106% (enzyme activity; inhibitor; 1 µM).
COc1cc2ncnc(Nc3ccc(Oc4ccccc4)cc3C)c2cc1OC has an inhibition of 7% (enzyme activity; inhibitor; 1 µM).
With CCN(CC)CCNC(=O)c1c(C)[nH]c(/C=C2\C(=O)Nc3ccc(F)cc32)c1C the inhibition was 49% (enzyme activity; inhibitor; 10 µM).
COc1cccc(CNC(=O)c2nc3scc(COCc4ccc(C(=O)O)cc4)c3c(=O)[nH]2)c1 gave a remaining binding of 79.4% (cell-free assay; competition with immobilised ligand; 1 µM).
CC(C)(O)[C@H]1CC[C@H](Nc2ccc3ncc(-c4cccc(C(F)(F)F)c4)n3n2)CC1 gave a remaining activity of 73.6% (enzyme activity; inhibitor; 1 µM).
CCCOc1ccc([C@H]2[C@H](C(=O)O)[C@@H](c3ccc4c(c3)OCO4)CN2CC(=O)Nc2c(CC)cccc2CC)cc1 has a remaining binding of 87% (cell-free assay; competition with immobilised ligand; 1 µM).
For c1ccc(CNc2nc(N3CCOc4ccccc43)nc3c2CCCC3)cc1, the inhibition was -34.4% (target engagement in cells; inhibitor; chemoproteomics; 20 mM).
The remaining binding of CN(C)C(=O)Cn1cc(-c2nc([C@@](C)(c3ccc(-c4cnc(N)nc4)cc3)C3CC3)no2)cn1 is reported as 90% (cell-free assay; competition with immobilised ligand; 1 µM).
For CCCS(=O)(=O)Nc1ccc(F)c(C(=O)c2c[nH]c3ncc(-c4ccc(Cl)cc4)cc23)c1F, the inhibition was less than 10% (enzyme activity; inhibitor; 1 µM).
The remaining binding of O=C(NC[C@@H]1[C@H]2CN(C(=O)OCc3cc(C(F)(F)F)cc(C(F)(F)F)c3)C[C@@H]12)c1ccc2[nH]nnc2c1 is reported as 92% (cell-free assay; competition with immobilised ligand; 1 µM).
Cc1cnc(NC2CCOCC2)nc1-n1cnc(C(=O)NC(CN)c2cc(F)cc(Cl)c2)c1 (stereo not drawn) has a remaining activity of 97% (enzyme activity; inhibitor; radiometric; 1 µM).
CC(C)(C)c1nc2c(s1)c1nc(N)ncc1c1ccc(NS(=O)(=O)c3c(F)cccc3F)c(F)c12 has a remaining activity of 94% (enzyme activity; inhibitor; radiometric; 1 µM).
The inhibition of COc1cccc2c(NCc3ccccc3)nc(-n3c(N)nc4ccccc43)nc12 is reported as -11.7% (target engagement in cells; inhibitor; chemoproteomics; 20 mM).
Cn1cnc(Br)c1C1=CN(c2ncnc3[nH]cnc23)CCS1 gave an inhibition of 46.5% (enzyme activity; inhibitor; radiometric; 2 µM).
The remaining signal of COc1cc2c(Nc3ccc(Br)cc3F)ncnc2cc1OCC1CCN(C)CC1 is reported as 96.5% (cell-free assay; 0.5 µM).
For CNCc1ccccc1-c1csc([C@@H](C)Nc2nc(C)nc3cc(OC)c(OC)cc23)c1, the remaining binding was 100% (cell-free assay; competition with immobilised ligand; 1 µM).
The remaining signal of O=C1Nc2ccc(Cl)cc2C1=Cc1cc(Cl)c(O)c(Cl)c1 is reported as 33.3% (cell-free assay; 0.5 µM).
For Cc1sc(C(=O)NC2COC2)cc1-n1cc(NC(=O)Nc2c(F)cccc2Cl)cn1, the remaining activity was 95.5% (enzyme activity; inhibitor; 10 µM).
